High-throughput results as filed in PubChem.
Platelet DG rel = platelet dense granule release activity; 300,000 tested, 0.22% active; human platelet-rich plasma, SFLLRN dense granule ATP release, luminescence; AID 1663; inhibition, %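 (compounds screened at 7.5 µM in platelet-rich plasma)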;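 active = mean replicate score, as percent of positive control, at or above 50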
TAAR1 ag = agonists of human TAAR1. Q96RJ0. CHO RD-HGA16 TAAR1, Fluo-8 calcium fluorescence; vehicle wells 0%, saturating PEA agonist 100%. activation, % at 3 µM. 360,000 tested, 0.99% active;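 active = activation above the mean activation of all test compounds in the run plus 3 SD, cut at about 38% in these data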
Target sequence (Q96RJ0 whole entry, looked up): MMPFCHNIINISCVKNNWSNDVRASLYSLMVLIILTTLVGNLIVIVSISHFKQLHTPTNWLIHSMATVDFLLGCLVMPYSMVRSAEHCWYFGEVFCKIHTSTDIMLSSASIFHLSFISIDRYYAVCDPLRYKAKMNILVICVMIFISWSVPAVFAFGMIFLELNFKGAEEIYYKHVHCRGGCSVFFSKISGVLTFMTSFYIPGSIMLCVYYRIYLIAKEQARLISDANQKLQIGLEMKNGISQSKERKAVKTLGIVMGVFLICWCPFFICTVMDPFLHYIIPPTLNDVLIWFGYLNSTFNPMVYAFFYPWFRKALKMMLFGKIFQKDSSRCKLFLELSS
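System: CHO-derived RD-HGA16 cells with stable Gα16 and human TAAR1. Times: 17-24 h plating, Fluo-8 75 min 37 °C, 30 min RT. Measured by: calcium-sensitive Fluo-8 signal, excitation 470-495, emission 515-575 nm. Read-out basis: % activation relative to PEA EC100 response. Control set: DMSO and PEA EC100. Repeats: no replicates (n 1).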
Rce1 inh = blocks yeast Ras-converting enzyme | Q03530 | calls only | yeast membranes, quenched prenylated peptide cleavage fluorescence | 290,000 tested, 0.27% active;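 active = fall in fluorescence gain of 50% or more versus controls, with final raw signal at or below 3038400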;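 also: plate controls were neutral control wells for no effect and wells lacking membranes for full effect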
VLA-4 inh = inhibition in a human VLA-4 binding assay. VLA-4 expressing cells, ligand binding flow cytometry. inhibition, % (about 7 µM as worked out from the volumes in the protocol). 330,000 tested, 0.2% active; in the data active = inhibition above about 50%
TAAR1 antagonist = human TAAR1 antagonism; Q96RJ0; CHO RD-HGA16 TAAR1, Fluo-8 calcium fluorescence, antagonist; inhibition, % at 3 µM; 360,000 tested, 1.5% active;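 active = inhibition above a per-plate cutoff, the mean inhibition of test compounds on that plate plus 3 SD, cut at about 49% in these data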;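 also: 0% = DMSO plus EC80 beta-PEA response and 100% = DMSO alone without agonist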
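System: RD-HGA16 CHO cells with stable hTAAR1 and Gα16 | Probe or stimulus: EC80 β-phenethylamine stimulus | Dosing: 3 µM, single point | Times: Dye loading 75 min at 37 °C, then 30 min room temperature | Measured by: Fluo-8 calcium-sensitive fluorescence | Read-out basis: % inhibition of agonist calcium response | Replicates: n of 1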
An asterisk follows results filed as active; i = inactive; ? = inconclusive; · = no result given; + = active, no number. Hits are enriched below; roughly 2.6% of the tested compounds scored in any of these assays.

SMILES	Platelet DG rel	TAAR1 ag	Rce1 inh	VLA-4 inh	TAAR1 antagonist
COCCn1c(=NC(=O)/C=C/c2ccccc2Cl)sc2cc(NC(C)=O)ccc21	3	4	i	-5	-21
CC(C)c1cccc(C2=CC(=O)C[C@H](c3ccc(F)cc3)C2)c1	·	6	·	-12	52*
Cc1ccc(-c2nn(-c3ccccc3)cc2CC(=S)N2CCOCC2)cc1	-1	9	i	16	-12
CCOc1ccccc1N1CC(C(=O)Nc2nccs2)CC1=O (centres undefined)	52*	14	i	-1	-8
COc1ccc2c(c1)c1ncn(CCN3CCCCC3)c(=O)c1n2C	-3	1	+	-1	-7
CCc1ccccc1NC(=O)c1ccc2nc(N3CCOCC3)sc2c1	-20	2	i	9	6
Cc1nc(N2CCN(Cc3ccc(Cl)cc3)CC2)c2oc3ccccc3c2n1	1	0	i	-3	-28
CS(=O)(=O)Nc1ccccc1C(=O)Nc1cccc(Cl)c1	-1	15	+	-18	0
COc1cc(NC(=O)c2ccccc2)c(OC)cc1NC(=O)CSc1[nH]c(=O)cc(C)c1C#N	71*	6	i	-8	-4
Cc1[nH]c2ccccc2c1CN1CCC(Cc2ccccc2)CC1	0	41*	i	4	7
CC(=O)C1CCC2C3CC(C)C4=CC(=O)CCC4(C)C3C(=O)CC12C (centres undefined)	·	1	·	·	3
Cc1ccc(S(=O)(=O)N2CCOCC2)cc1NC(=O)CNCc1ccc(Cl)cc1Cl	·	21	·	7	59*
CCOC(=O)[C@H]1[C@H]2COc3ccc(C)cc3[C@@H]2N2C(=O)CN(C)C(=O)[C@@]12C	·	2	·	·	-27
Cc1ccccc1-c1nc(CS(=O)(=O)CC(=O)N2CCc3ccccc32)c(C)o1	58*	0	i	15	-9
COC(=O)C[C@H]1CC[C@@H](NS(=O)(=O)c2ccc(C)cc2)[C@@H](CO)O1	·	0	·	·	10
CC(=O)Nc1ccc(NC(=O)COc2ccc(-c3ccc(C#N)cc3)cc2)cc1	-7	1	·	9	-6
COc1cccc(-c2c(C(=O)N/N=C(\C)c3cccnc3)nnn2-c2nonc2N)c1	2	7	i	6	-8
OC(CN(c1ccccc1)c1ccccc1)Cn1cnc2ccccc21 (centres undefined)	-9	9	i	6	57*
COc1ccc(-n2nc(C(=O)NCC(=O)N3CCN(c4ccccc4OC)CC3)c3ccccc3c2=O)cc1OC	-10	13	i	-17	52*
Clc1ccc2nc(-c3ccccc3)c(CC3CCCCC3)n2c1	·	-1	·	·	-26
CCOC(=O)[C@]12CCC=C1N(Cc1cccc3ccccc13)C(=O)[C@H](CC(=O)N1CCCC1)C2	·	1	·	·	4
C=CCNC(=O)c1oc2ccc(S(=O)(=O)N3CCC4(CC3)OCCO4)cc2c1C	10	11	i	22	-11
COc1ccc(-c2oc3ncnc(NCCCN(C)C)c3c2-c2ccc(OC)cc2)cc1	12	0	?	16	-7
Cc1ccc(C)c(NC(=O)c2cc(S(=O)(=O)N3CCOCC3)cn2C)c1	111*	3	i	13	-28
Cn1c(N2CCCCC2)nc2c1c(=O)[nH]c(=O)n2C	0	4	·	3	1
Cc1cc(-c2ccccc2)n2nc(C)c(C#N)c2n1	-1	-2	+	3	-1
COc1cccc(/C=N/NC(=O)c2cc3c(OC)cccc3[nH]2)c1OC	4	9	i	18	55*
CN(CC(=O)Nc1ccc(F)cc1)C(=O)c1cn(-c2ccccc2)nc1-c1cccs1	·	17	·	11	51*
Nc1nonc1-n1nnc(C(=O)N/N=C/c2cc(Br)cs2)c1-c1ccccc1	10	41*	i	-7	1
COc1ccc(-c2cc(C(=O)N3CCN(c4ccccc4)CC3)c3ccccc3n2)cc1OC	6	24	i	12	33
